Compound activity deposited in PubChem by Broad Institute.
Sampled rows, rich in hits. Any-hit rate of the full collection: about 2.3%.
EWS-Fli block: EWS/Fli transcriptional activity inhibition; 0.67% of 350,000 active; inhibition, % at 12.6 µM; AID 651661; A673 NR0B1-luciferase reporter, viability-normalised;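 active means mean inhibition of at least 50% after viability correction, with every replicate also passing that limit; inconclusive means mean reaches 50% but only one of two replicates passes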;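 further: firefly luciferase signal divided by Alamar Blue viability fluorescence both relative to DMSO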
F508del corr: correctors of CFTR F508del function in bronchial epithelial cells | CFBE cells, YFP halide quenching; stimulated with forskolin plus potentiator P3; % fluorescence drop versus neutral controls | activity (quench increase), % at 7.58 µM | 0.36% of 350,000 active | AID 720511;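 active means mean added fluorescence quench of at least 8% versus neutral control, with both replicates also reaching 8%; inconclusive means only one of the mean or replicate conditions met; inactive means mean below 8% and not both replicates reaching 8%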;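 further: cells transiently co-express mutant CFTR-F508del with the halide-sensitive YFP; corrector assay measuring rescue of mutant channel to the surface after 24 h compound exposure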
PAX8 reporter: PAX8 transcriptional activity inhibition. 1.2% of 360,000 active. RMG-I TPO-luciferase reporter, SteadyGlo, 24 h. inhibition, % at 12.6 µM;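 active means mean replicate inhibition at least 60% with every replicate also reaching 60%; inconclusive means only one of the two criteria is met; inactive means mean below 60% and not all replicates reaching 60%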;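 further: luciferase light reporting Pax8 driven TPO promoter activity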
Env fusion inh: HIV envelope-mediated fusion inhibition. HeLa-JRFL Env/CEM21 cell fusion, luciferase. inhibition, % at 12.3 µM. 1.1% of 360,000 active;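 active means mean replicate inhibition score of at least 50 and every replicate individually at or above 50; inconclusive means only one of the two criteria met; inactive means mean below 50 and not all replicates reaching 50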
PGC1a acetyl inh: PGC1a acetylation modulation, inhibitor mode; 0.17% of 350,000 active; U2OS PGC1a acetylation, AlphaScreen anti-acetyl-lysine; with virally co-expressed GCN5 acetyltransferase; AID 651687; inhibition, % at 15.6 µM;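 active means every replicate shows inhibition of at least 40%; inconclusive means mean inhibition at least 40% but some replicate below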
FN deposition inh: fibronectin deposition inhibition | AH1F fibroblasts, Alexa488-fibronectin deposition fluorescence, overnight | inhibition, % at 12.6 µM | 0.086% of 350,000 active;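 active means mean inhibition across replicates of 30% or more, regardless of how many single replicates reach that level; inconclusive means mean under 30% yet at least half of replicates reach 30%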
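Assay system: AH1F fibroblasts assembling fluorescent fibronectin matrix; Amount: 10000 AH1F cells per well; Buffer or medium: DMEM, 2% serum; Probe or stimulus: Alexa488-fibronectin, 24 nM final in well; Doses: single compound dose, delivered by pin transfer; Incubation: 1 h adhesion, overnight exposure; Measured by: fluorescence 485/525 nm; Read-out: fibronectin deposition inhibition.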
Hits are given with their value; i = inactive; ? = inconclusive; nt = not tested or not shown; [ ] = remark or other dose.

SMILES	EWS-Fli block	F508del corr	PAX8 reporter	Env fusion inh	PGC1a acetyl inh	FN deposition inh
Cc1ccc(-c2csc(Nc3ccccn3)n2)cc1	i	8.7	i	i	i	i
FC(F)Oc1ccc(-c2c[n+]3c(n2-c2ccccc2)CCCCC3)cc1	i	i	i	i	i	i
Cc1ccc(C(=O)Nc2ccc3c(c2)OCO3)cc1S(=O)(=O)N1CCCC1	nt	nt	nt	nt	i	nt
C[C@H]1CCCCO[C@H](CN(C)S(=O)(=O)c2ccccc2)[C@@H](C)CN([C@@H](C)CO)C(=O)c2cc(NC(=O)Nc3ccc(F)cc3)ccc2O1	i	i	i	i	i	nt
N#Cc1c2ccc([N+](=O)[O-])cc2[n+]([O-])n1-c1ccccc1	62.1	i	67.9	nt	i	nt
COc1ccc(S(=O)(=O)Nc2ccc3c(c2)C(=O)N([C@@H](C)CO)C[C@H](C)[C@@H](CN(C)S(=O)(=O)c2c(C)noc2C)OCCCC[C@@H](C)O3)cc1	i	i	i	i	i	i
O=c1c2cc([N+](=O)[O-])ccc2sn1-c1ccccc1	i	i	i	i	nt	nt
Cc1c(CCOC(=O)C23CC4CC(CC(C)(C4)C2)C3)sc[n+]1CC(=O)c1ccccc1	i	i	i	82.2	nt	i
Cc1noc(C)c1S(=O)(=O)Nc1cccc2c1O[C@H](CN(C)Cc1ccc(C(F)(F)F)cc1)[C@H](C)CN([C@H](C)CO)C2=O	i	i	i	59.1[16.7 µM]	i	i
O=C(C[C@@H]1C[C@@H]2c3cc(NC(=O)CC4CC4)ccc3O[C@@H]2[C@@H](CO)O1)NCc1ccc2c(c1)OCO2	i	i	i	i	i	i
O=C(Nc1ccc(Cl)cc1)N[C@H]1CC[C@@H](CCn2cc(Cc3ccccc3)nn2)O[C@H]1CO	i	i	i	i	i	nt
C[C@@H]1CN([C@@H](C)CO)C(=O)c2ccccc2-c2ccccc2CO[C@@H]1CN(C)Cc1ccc2c(c1)OCCN2C	i	i	90.0	i	i	i
CO[C@@H](CN(C)C(=O)c1ccccc1F)[C@@H](C)CN([C@@H](C)CO)S(=O)(=O)c1ccc(Cl)cc1	i	i	nt	nt	i	i
Cn1c(CCN2CCCC2)nc2cc(NS(=O)(=O)c3ccc(F)cc3)ccc21	i	i	84.3	i	nt	i
COc1ccc2c3c([nH]c2c1)[C@H](CO)N(C(=O)Nc1cccc(F)c1)CC31CN(S(=O)(=O)c2cccc(C)c2)C1	i	i	nt	75.2[16.7 µM]	nt	nt
Cn1c(CCN2CCCC2)nc2cc(NS(=O)(=O)c3ccc(Cl)cc3)ccc21	i	i	100.6	i	i	i
c1ccc(-c2cn(-c3ccccc3)c3[n+]2CCCS3)cc1	i	i	i	i	nt	i
O=C(CCN1C(=O)/C(=C\c2cccc(Br)c2)SC1=S)NCCCN1CCOCC1	i	i	i	i	i	i
Cc1oc(-c2ccccc2F)nc1CN1CCC(C(=O)NCc2cccnc2)CC1	nt	nt	nt	i	i	i
COCC(=O)N1[C@@H]2CN(C(=O)c3ccncc3)c3ccccc3[C@@H]2[C@@H]1CO	i	i	i	nt	i	nt
CC(C)Nc1ncnc2ccc(Br)cc12	i	nt	i	55	nt	i
COC(=O)[C@]12CCCCC=C1N(Cc1ccccc1)C(=O)[C@H](CC(=O)NCc1ccc(OC)c(OC)c1)C2	i	i	i	i	nt	nt
Cc1c(CCOC(=O)c2cc([N+](=O)[O-])cc([N+](=O)[O-])c2)sc[n+]1CC(=O)c1ccccc1	i	i	i	i	nt	i
COCCNC(=O)C1CCCN(C(=O)c2ccc3sccc3c2)CC1 (stereo unspecified)	i	8.5	i	nt	i	i
NC(=S)N/N=C/c1ccc(/C=N/NC(N)=S)cc1	i	i	i	i	i	i
SMILES	EWS-Fli block	F508del corr	PAX8 reporter	Env fusion inh	PGC1a acetyl inh	FN deposition inh
Cc1ccc(S(=O)(=O)N(C)C[C@H]2Oc3cc(C#Cc4ccncc4)ccc3S(=O)(=O)N([C@@H](C)CO)C[C@H]2C)cc1	i	i	104	nt	i	nt
C[C@H](CO)N1C[C@H](C)[C@@H](CN(C)Cc2ccc(F)cc2)Oc2ncc(C3=CCCC3)cc2C1=O	i	i	nt	i	i	i
CNC(=O)C[C@H]1CC[C@H]2[C@@H](COc3ccc(NC(=O)Nc4ccc(C)cc4)cc3C(=O)N2C)O1	i	i	i	i	i	i
CC(C)NC(=O)N1[C@@H]2CN(CC(F)(F)F)C[C@H]1C2c1ccc(Br)cc1 (stereo partly specified)	nt	nt	nt	nt	nt	i
O=C(Nc1ccc(F)cc1)N1C[C@H]2[C@@H](c3ccccc31)[C@@H](CO)N2C(=O)c1ccccn1	i	i	i	nt	i	nt
C[C@H]1CN([C@@H](C)CO)C(=O)c2ccccc2-c2ccccc2CO[C@H]1CN(C)Cc1ccc(F)cc1	i	i	i	73.0[16.7 µM]	i	i
CCC(=O)N1CCC2(CC1)CN(C(=O)Cc1ccccc1)[C@@H](CO)c1c2c2ccc(OC)cc2n1C	i	i	i	nt	nt	nt
COc1ccc(CN(C)C[C@H]2OCCCC[C@H](C)Oc3ccc(NC(=O)Nc4ccccc4)cc3C(=O)N([C@H](C)CO)C[C@H]2C)cc1	64.8	i	i	i	i	i
O=C(Nc1ccc(N2CCN(C(=O)c3ccccc3)CC2)cc1)c1ccc([N+](=O)[O-])o1	66	i	100	i	i	i
C[C@H](O)C#Cc1ccc2c(c1)O[C@@H](CN(C)CC1CCCC1)[C@H](C)CN([C@H](C)CO)S2(=O)=O	i	i	i	i	i	i
CN1c2ccc(-c3ccccc3)cc2[C@H]2[C@H](CCN2S(=O)(=O)c2ccccc2F)[C@@H]1CO	i	i	i	nt	i	i
Cc1cc(C)nc(N/N=C/c2cccc3ccccc23)n1	i	i	82	nt	nt	i
CCn1c(SCC(=O)NCCc2ccc(OC)c(OC)c2)nc2c([nH]c3ccccc32)c1=O	i	i	i	70.0	nt	i
COCCCn1c(-c2ccc(S(=O)(=O)N3CCOCC3)cc2)csc1=Nc1ccccc1	nt	nt	i	70.2	nt	i
COc1ccc2c3c([nH]c2c1)[C@@H](CO)N(C(=O)Nc1ccc(F)cc1)CC31CN(S(=O)(=O)c2cccc(C)c2)C1	i	i	nt	i	nt	nt
CC(C)NC(=O)Nc1cccc2c1O[C@H](CN(C)C(=O)OC(C)(C)C)[C@H](C)CN(C)C2=O	nt	nt	nt	nt	nt	i
COCc1cc(C)nc(SCC(=O)Nc2nc(C)cs2)c1C#N	62.4	i	i	i	i	i
CNC(=O)C[C@H]1CC[C@@H]2[C@H](COc3ccc(NC(=O)Cc4cccs4)cc3C(=O)N2C)O1	i	i	i	i	i	i
Cc1ccc(S(=O)(=O)N(C)C[C@H]2OCCCC[C@@H](C)Oc3ccc(NC(=O)Nc4cccc5ccccc45)cc3C(=O)N([C@@H](C)CO)C[C@@H]2C)cc1	i	i	i	i	i	i
